Measured values: ChEMBL document CHEMBL1154095, “Separation of alpha-glucosidase-inhibitory and liver X receptor-antagonistic activities of phenethylphenyl phthalimide analogs and generation of LXRalpha-selective antagonists” (Bioorg Med Chem, 2009)
Calls of active or inactive are those of the source. The calls are words filed in the database; no cut-off is given here.

Tests used:
[1] = target: T1, Oxysterols receptor LXR-beta (Homo sapiens, UniProt P55055); assay: Antagonist activity at human LXRbeta expressed in HEK293 cells assessed as inhibition of beta-galactosidase activity by luciferase reporter gene assay; format: functional, cell-based
T1 sequence (P55055 whole entry): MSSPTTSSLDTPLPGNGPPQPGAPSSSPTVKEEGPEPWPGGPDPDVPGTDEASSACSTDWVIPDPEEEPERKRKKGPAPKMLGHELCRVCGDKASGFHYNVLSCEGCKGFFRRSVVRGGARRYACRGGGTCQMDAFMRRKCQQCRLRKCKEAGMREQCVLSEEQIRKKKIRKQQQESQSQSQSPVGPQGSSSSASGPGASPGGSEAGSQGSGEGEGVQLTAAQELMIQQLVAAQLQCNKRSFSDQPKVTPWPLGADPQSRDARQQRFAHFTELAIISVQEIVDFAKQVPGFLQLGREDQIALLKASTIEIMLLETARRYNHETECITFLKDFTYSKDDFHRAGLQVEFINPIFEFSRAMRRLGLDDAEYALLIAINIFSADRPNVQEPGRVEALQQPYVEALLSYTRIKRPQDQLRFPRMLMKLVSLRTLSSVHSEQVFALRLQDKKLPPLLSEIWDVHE

[2] = Inhibition of Saccharomyces sp. alpha-glucosidase assessed as p-nitrophenol release
In short: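 Yeast alpha-glucosidase at 0.2 mU/mL in 10 mM phosphate buffer pH 7.0 was preincubated with compound (1% v/v DMSO final) for 10 min at 37 °C. pNPG substrate (final 0.2 mM) was then added and incubated 10 min at 37 °C. The reaction was basified with Na2CO3, and released p-nitrophenol was read at A405. Triplicates, repeated at least twice, normalized averages, IC50.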

[3] = target: T2, Oxysterols receptor LXR-alpha (Homo sapiens, UniProt Q13133); assay: Antagonist activity at human LXRalpha expressed in HEK293 cells assessed as inhibition of beta-galactosidase activity by luciferase reporter gene assay; format: functional, cell-based
T2 sequence (Q13133 whole entry): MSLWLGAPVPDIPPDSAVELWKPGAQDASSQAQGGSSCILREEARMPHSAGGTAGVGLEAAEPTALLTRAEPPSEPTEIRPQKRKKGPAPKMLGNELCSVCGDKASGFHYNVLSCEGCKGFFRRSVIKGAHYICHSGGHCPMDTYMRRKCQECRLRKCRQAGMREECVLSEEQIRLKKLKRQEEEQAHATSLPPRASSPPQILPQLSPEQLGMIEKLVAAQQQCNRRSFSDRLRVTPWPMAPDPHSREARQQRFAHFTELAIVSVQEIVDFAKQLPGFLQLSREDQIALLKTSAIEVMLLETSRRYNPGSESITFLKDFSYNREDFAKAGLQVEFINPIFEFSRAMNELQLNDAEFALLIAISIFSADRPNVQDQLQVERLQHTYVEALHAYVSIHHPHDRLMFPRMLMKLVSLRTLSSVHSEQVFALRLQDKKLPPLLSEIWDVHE

Saccharomyces sp. = assay: Inhibition of Saccharomyces sp. alpha-glucosidase by non-competitive Lineweaver-Burke analysis
[4] = target: Liver X receptor (LXR alpha AND LXR beta) (Homo sapiens) (UniProt Q13133+P55055); assay: Selectivity ratio of IC50 for human LXRbeta over IC50 for human LXRalpha; format: protein assay

| IC50 [1] [µM] | IC50 [2] [µM] | IC50 [3] [µM] | Activity (Saccharomyces sp.) | Selectivity Index [4] | Selectivity ratio [4] | Structure (SMILES) |
| --- | --- | --- | --- | --- | --- | --- |
| > 30 | > 100 | 2.7 |  |  |  | O=C1c2c(Cl)c(Cl)c(Cl)c(Cl)c2C(=O)N1c1ccc(/C=C/c2ccc(O)c(O)c2)cc1 |
| > 30 | 50 | 2.6 |  |  |  | O=C1c2c(Cl)c(Cl)c(Cl)c(Cl)c2C(=O)N1c1cccc(CCc2cccc(O)c2)c1 |
| > 30 | 27 | > 30 |  |  |  | COc1ccc(/C=C/c2cccc(N3C(=O)c4c(Cl)c(Cl)c(Cl)c(Cl)c4C3=O)c2)cc1OC |
| > 30 | 13 | 6.6 |  |  |  | O=C1c2c(Cl)c(Cl)c(Cl)c(Cl)c2C(=O)N1c1cccc(/C=C/c2ccc(O)c(O)c2)c1 |
| > 30 | 49 | 5.5 |  |  |  | COc1ccc(CCc2cccc(N3C(=O)c4c(Cl)c(Cl)c(Cl)c(Cl)c4C3=O)c2)cc1 |
| > 30 | 65 | 6.9 |  |  |  | COc1cccc(CCc2ccc(N3C(=O)c4c(Cl)c(Cl)c(Cl)c(Cl)c4C3=O)cc2)c1 |
| > 30 | > 100 | 3.7 |  |  |  | O=C1c2c(Cl)c(Cl)c(Cl)c(Cl)c2C(=O)N1c1cccc(CCc2ccc(O)cc2)c1 |
| > 30 | 21 | > 30 |  |  |  | O=C1c2c(Cl)c(Cl)c(Cl)c(Cl)c2C(=O)N1c1ccc(/C=C/c2ccccc2)cc1 |
| > 30 | 18 | > 30 | Active |  |  | COc1ccc(CCc2ccc(N3C(=O)c4c(Cl)c(Cl)c(Cl)c(Cl)c4C3=O)cc2)cc1OC |
| > 30 | 31 | > 30 |  |  |  | O=C1c2c(Cl)c(Cl)c(Cl)c(Cl)c2C(=O)N1c1cccc(/C=C/c2ccccc2)c1 |
| 7.7 | > 100 | 6.1 |  |  |  | COc1ccc(CCc2ccccc2N2C(=O)c3c(Cl)c(Cl)c(Cl)c(Cl)c3C2=O)cc1OC |
| 21 | 23 | 6.3 |  |  |  | O=C1c2c(Cl)c(Cl)c(Cl)c(Cl)c2C(=O)N1c1cccc(CCc2ccc(O)c(O)c2)c1 |
| > 30 | 69 | 4.2 |  |  |  | COc1cccc(CCc2cccc(N3C(=O)c4c(Cl)c(Cl)c(Cl)c(Cl)c4C3=O)c2)c1 |
| 14 | 40 | > 20 |  |  |  | COc1ccc(/C=C/c2ccc(N3C(=O)c4c(Cl)c(Cl)c(Cl)c(Cl)c4C3=O)cc2)cc1OC |
| > 30 | 83 | > 30 |  |  |  | COc1ccc(CCc2cccc(N3C(=O)c4c(Cl)c(Cl)c(Cl)c(Cl)c4C3=O)c2)cc1OC |

The next lines start with the compound.

| Structure (SMILES) | IC50 [1] [µM] | IC50 [2] [µM] | IC50 [3] [µM] | Activity (Saccharomyces sp.) | Selectivity Index [4] | Selectivity ratio [4] |
| --- | --- | --- | --- | --- | --- | --- |
| O=C1c2c(Cl)c(Cl)c(Cl)c(Cl)c2C(=O)N1c1ccc(CCc2ccc(O)cc2)cc1 | > 30 | 23 | > 30 |  |  |  |
| O=C1c2c(Cl)c(Cl)c(Cl)c(Cl)c2C(=O)N1c1ccccc1CCc1ccccc1 | > 3 | > 100 | > 3 |  |  |  |
| O=C1c2ccccc2C(=O)N1c1ccc(CCc2ccc(O)c(O)c2)cc1 | > 3 | > 100 | 1.7 |  |  |  |
| COc1ccc(CCc2ccc(N3C(=O)c4c(Cl)c(Cl)c(Cl)c(Cl)c4C3=O)cc2)cc1 | > 30 | > 100 | 8.8 |  |  |  |
| O=C1c2ccccc2C(=O)N1c1cccc(CCc2ccc(O)c(O)c2)c1 | 7.6 | 38 | 6.1 |  |  |  |
| O=C1c2ccccc2C(=O)N1c1ccccc1CCc1ccc(O)c(O)c1 | > 30 | > 100 | 9.8 |  |  |  |
| O=C1c2c(Cl)c(Cl)c(Cl)c(Cl)c2C(=O)N1c1ccc(CCc2ccc(O)c(O)c2)cc1 | > 30 | > 100 | 5.1 |  |  |  |
| O=C1c2ccccc2C(=O)N1c1ccccc1CCc1ccccc1 |  | 16.2 |  |  |  |  |
| COc1ccc(CCc2cccc(N3C(=O)c4ccccc4C3=O)c2)cc1OC | > 30 | > 100 | > 30 |  |  |  |
| O=C1c2ccccc2C(=O)N1c1cccc(CCc2ccccc2)c1 |  | > 100 |  |  |  |  |
| COc1ccc(CCc2ccccc2N2C(=O)c3ccccc3C2=O)cc1OC |  | > 100 |  |  |  |  |
| O=C1c2ccccc2C(=O)N1c1ccc(/C=C/c2ccccc2)cc1 | > 30 | 90 | > 30 |  |  |  |
| COc1ccc(/C=C/c2ccc(N3C(=O)c4ccccc4C3=O)cc2)cc1OC | > 30 | > 100 | 3.8 |  |  |  |
| O=C1c2c(Cl)c(Cl)c(Cl)c(Cl)c2C(=O)N1c1ccccc1CCc1ccc(O)c(O)c1 | 17 | 20 | 15 |  |  |  |
| COc1ccc(CCc2ccc(N3C(=O)c4ccccc4C3=O)cc2)cc1OC | 4.3 | > 100 | 4.8 |  |  |  |
| O=C1c2ccccc2C(=O)N1c1ccc(CCc2cccc(O)c2)cc1 | > 30 | > 100 | 7.5 |  |  |  |
| COc1ccc(CCc2ccc(N3C(=O)c4ccccc4C3=O)cc2)cc1 | > 30 | > 100 | 0.2 |  | > 150 |  |
| O=C1c2c(Cl)c(Cl)c(Cl)c(Cl)c2C(=O)N1c1cccc(CCc2ccccc2)c1 | > 30 | > 100 | > 30 |  |  |  |
| c1cc2cc(c1)Oc1ccc(cc1)CCc1ccccc1-c1ccc(cc1)CC2 |  |  |  |  |  | 11 |
| O=C1c2ccccc2C(=O)N1c1ccc(CCc2ccccc2)cc1 |  | > 100 |  |  |  |  |
| O=C1c2c(Cl)c(Cl)c(Cl)c(Cl)c2C(=O)N1c1ccc(CCc2cccc(O)c2)cc1 | > 30 | 21 | 3.9 |  |  |  |
| O=C1c2ccccc2C(=O)N1c1ccc(/C=C/c2ccc(O)c(O)c2)cc1 | > 1 | > 100 | 1.6 |  |  |  |
| O=C1c2ccccc2C(=O)N1c1ccc(CCc2ccc(O)cc2)cc1 | > 30 | > 100 | 2.9 |  |  |  |
| O=C1c2c(Cl)c(Cl)c(Cl)c(Cl)c2C(=O)N1c1ccc(CCc2ccccc2)cc1 | > 30 | 17 | > 30 |  |  |  |
| COc1cccc(CCc2ccc(N3C(=O)c4ccccc4C3=O)cc2)c1 | 3.5 | > 100 | 2.4 |  |  |  |
